# Measured values as given in ChEMBL document CHEMBL4513216, “Probing the Open Global Health Chemical Diversity Library for Multistage-Active Starting Points for Next-Generation Antimalarials” (ACS Infect Dis, 2020).
# Assay: Toxicity liver stage against HepG2, at 10uM
# Type: cell-based
# Design: test concentration 10 uM, cell line HepG2-A16-CD81EGFP
# Details: human, HepG2-A16-CD81EGFP cells; read-out: INHIBITION
# Method in brief: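 Uninfected HepG2-A16-CD81EGFP cells, 3 × 10^3 per well, 1536-well, plated on prespotted compound at 10 μM final, parasite-free screening media added to match infected plates; puromycin 10 μM positive, DMSO 0.5% negative; run in parallel with 48 h PbLuc assay at 37 °C, 5% CO2; viability by CellTiter-Glo luminescence, normalized to controls.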
row,Structure (SMILES),cytotoxicity at 10 µM [%]
1,COc1ccc(NC(=O)c2nc3ccccc3n(C)c2=O)cc1OC,-7.36
2,CCS(=O)(=O)CCNC(=O)c1cc2n(n1)CCCO2,-8.81
3,CC(C)(C)OC(=O)N1CCN(C(=O)c2cnn3c2OCCC3)CC1,-2
4,CCC(=O)N1CCN(c2cc(N(C)C)cnn2)CC1,2
5,COc1ccc(CN2C[C@@H]3CN(S(=O)(=O)C4CC4)C[C@@H]3C2=O)cc1,-4.01
6,COCCN1C(=O)CCC12CCCN(C(=O)CC1CC1)CC2 (stereo not given),0.346
7,O=C(NC1CC1)c1nc2c(s1)CCCN2c1ccccc1,-157
8,COc1ccc(N2CCCC3(C2)CN(c2ncccn2)CCO3)cc1 (stereo not given),15.3
9,Cc1noc([C@@]23CCO[C@@H]2CCN(C(=O)c2ccsc2)C3)n1,9.1
10,COc1nn(C)c2c1CCCN(C(=O)c1ccsc1)C2,-0.414
11,C[C@@H]1C[C@@H]2CCN(C(=O)c3ccncn3)C[C@H]2O1,-1.55
12,CCCNS(=O)(=O)c1cnccc1N1CCN(C(C)C)CC1,-1.32
13,CC(=O)c1c(C)nn(S(=O)(=O)c2ccc(C)cc2)c1C,-1.61
14,O=C(Cn1nc(-c2cccs2)ccc1=O)N1CCCCCC1,-2.7
15,Cn1cc(Br)c(C(=O)NCCCn2cc(Br)cn2)n1,-6.4
16,COC(=O)c1ccn(COc2ccccc2Cl)n1,8.99
17,CCN1CCN(C(=O)c2cc(-c3cccs3)cs2)CC1,2.93
18,CC(=O)N1CCC(c2nccnc2C)CC1,-2.82
19,CN1CCN(C(=O)CCn2c(C(F)(F)F)cc3cccnc32)CC1,-31.9
20,O=C(Cc1cccs1)N1CCOC(c2cccc(O)c2)C1 (stereo not given),0.631
21,O=C(COCC1CC1)Nc1cc(S(=O)(=O)NC2CC2)ccc1F,-7.63
22,CCOC1CCN(C(=O)c2ccc(-c3cccc(C)c3)[nH]c2=O)CC1,3.08

row,Structure (SMILES),cytotoxicity at 10 µM [%]
1,CCc1nc(CC)n(CC(=O)N(C)Cc2ccc(F)cc2)n1,5.25
2,CC(C)C(C)NC(=O)Nc1cccc(OCC#N)c1 (stereo not given),-1.13
3,COc1cc(C)ccc1OCC(=O)NS(=O)(=O)c1cccnc1,4.03
4,COc1cc(C)ccc1OCCC(=O)N1CCCC(n2cncn2)C1 (stereo not given),-2.69
5,CCc1nc2n(n1)CC(NCc1ccccc1OCC(=O)NC)CC2 (stereo not given),4.57
6,Cc1c(CS(C)(=O)=O)cccc1NC(=O)CC1CCCC1,-6.72
7,COCCN1CCC(CNC(=O)c2c[nH]c(=O)c(Cl)c2)CC1,9.05
8,COc1ccccc1CC1CCN(C(=O)CCN2CCOC2=O)CC1,3.76
9,COc1cc(C(C)=O)ccc1OCC(=O)N(Cc1ccsc1)C1CC1,1.88
10,CN(C)CCSc1ccc(NC(=O)c2nccn3ccnc23)cc1,-6.25
11,CC(C)NC(=O)CCNC(=O)Nc1cnn(-c2ccccc2F)c1,1.21
12,COCCN(Cc1ccc(F)cc1Cl)C(=O)c1c(C)noc1C,-1.82
13,CN(Cc1nccn1CC(F)(F)F)C(=O)c1cccc(N(C)C)c1,3.92
14,CC(C)N(C)CC(=O)NCC(Cc1ccc(F)cc1)C(N)=O (stereo not given),13.6
15,Cc1cc(NC(=O)C2CCCN(C(=O)NCC(C)C)C2)ccn1 (stereo not given),-10.5
16,Cc1ccc(NS(C)(=O)=O)c(C(=O)NCCC(=O)NC(C)C)c1,-0.141
17,Cc1cc(NC(=O)CN2CCCC(Cn3cncn3)C2)no1 (stereo not given),-0.749
18,Cc1nc(C2(NCc3ccc(C#N)cc3F)CCCC2)no1,2.78
19,CC(C)c1nc2c(n1C)CCN(CCc1ccccn1)C2,-2.01
20,CC(C)(C)CC(=O)NS(=O)(=O)c1ccc(F)cc1C(F)(F)F,-4.3
21,Cc1cnn(CCC(=O)Nc2ccc(F)cc2OCC2CC2)c1,-4.11
22,O=C(c1ncoc1-c1ccco1)N(Cc1ccco1)CC1CCCO1 (stereo not given),-2.05

row,Structure (SMILES),cytotoxicity at 10 µM [%]
1,CC(=O)NCCSCCOc1cccc(Br)c1,10.1
2,Cc1cccc(N(CCC(N)=O)CC(=O)NC2CCCC2)c1,-20
3,COc1ccc(CSc2nnc(N)n2C2CC2)cc1F,5.11
4,O=C(Nc1ccccc1)c1ccc(NCc2ccncc2)nn1,-3.17
5,O=C(NCCOCC1CC1)Nc1ccc(F)cc1,9.28
6,CN(CC(=O)NC(C)(C#N)C1CC1)Cc1nnc(C2CC2)n1C (stereo not given),7.32
7,CN(C)c1ccc(NC(=O)N2CCCCCC2c2ccncc2)cn1 (stereo not given),0.462
8,O=C(NC1(c2nnn(CCO)n2)CCCC1)c1ccccc1,14.8
9,Cn1ncc2c1C(COCC1CC1)CN(S(=O)(=O)C1CC1)C2 (stereo not given),-74.3
10,CN(C)CCO[C@H]1CN(C(=O)c2cscn2)[C@@H]2COC[C@H]12,1.43
11,CN(C)C1(CNc2nccc(C3CCCC3)n2)CCOCC1,-1.3
12,COCCn1cnnc1CCn1ccnc1-c1ccccc1Cl,-8.25
13,Cc1cc(N(C)CCN(C)C2CCCC2)n2nc(C)cc2n1,-6.09
14,Cn1cnnc1CN1CCC2(CCCN(C3CCCC3)C2=O)C1 (stereo not given),-133
15,COc1ccc(N2CCN(C(=O)Cn3nccc3C)CC2(C)C)cc1,6.68
16,O=C(NCc1c[nH]c(=O)[nH]c1=O)C1CCOc2ccccc2C1 (stereo not given),-3.03
17,O=C1CCC2(CCNCC2)CN1CCCNc1cccnc1,-6.46
18,CC(C)c1nc(CN(C)C(=O)C(O)c2ccc(Cl)cc2)cs1 (stereo not given),-150
19,CC1(C)CNC(=O)c2nc(C3CCCN(C(=O)C4CC4)C3)[nH]c2C1 (stereo not given),3.74
20,Cc1ncsc1CN1CCC2(CC1)CC(=O)N(Cc1ccc(Cl)cc1)C2,6.83
21,COCc1nc(N2CC[C@H](N(C)C)C2)c2cnn(C)c2n1,-6.67
22,O=C(CSc1ccncc1)NC1CC(=O)N(CCc2ccccc2)C1 (stereo not given),0.318

row,Structure (SMILES),cytotoxicity at 10 µM [%]
1,CCCc1nnc(N2CCN(c3ccccc3Cl)CC2)o1,0.426
2,O=C(c1cc(COc2ccc3c(c2)OCO3)[nH]n1)N1CCCO1,-1.59
3,CCCN1CCCC2(CCN(Cc3noc(C4CCCC4)n3)C2)C1=O (stereo not given),0.603
4,CC1CCN(S(=O)(=O)N2CCCC(c3cccc(C(=O)O)c3)C2)CC1 (stereo not given),-13.3
5,CN(C)CCNC(=O)c1cc2n(n1)CCN(C(=O)CC(C)(C)C)C2,-1.85
6,CCOc1ccccc1C(=O)N1CCCC(c2nccn2CCOC)C1 (stereo not given),1.1
7,OC1(CN2CCCC2)COCCN(c2cc(C(F)(F)F)ccn2)C1 (stereo not given),-5.34
8,CCOc1ccc(-c2nc(C(=O)NCC3CCOC3)cs2)cc1 (stereo not given),-4.33
9,Cc1nn(C)c(C)c1C1COCCN1C(=O)c1ccc(Cl)o1 (stereo not given),2.01
10,CCNC(=O)N(C)C(c1ccccc1)c1ccccn1 (stereo not given),1.52
11,Cc1nc(C(=O)N2CCOC(c3nc(C(C)C)n[nH]3)C2)c[nH]1 (stereo not given),-1.58
12,c1ccc(Cc2nnc(CN3CCCC(Cn4cncn4)C3)o2)cc1 (stereo not given),-4.51
13,Cc1cc(C)n(C2CCCN(C(=O)Cc3cn4ccsc4n3)C2)n1 (stereo not given),-6.07
14,COc1ccccc1CNC(=O)Cn1nc(-c2ccc(F)cc2)oc1=O,-10.8
15,CS(=O)(=O)Cc1ccc(C(=O)NC2CCc3nccn3C2)o1 (stereo not given),-8.77
16,Cc1cnc(C(=O)NC(CN2CCCC2=O)c2ccccc2)cn1 (stereo not given),-8.8
17,O=C(Nc1ccncc1)C1=NN(c2ccccc2)C(=O)CN1,2.76
18,Cc1csc(N2CCN(C(=O)CCn3cccn3)CC2)n1,-9.41
19,Cc1nn(C)c(N2CCOCC2)c1CN[C@@H]1c2ccccc2C[C@@H]1O,-12.2
20,CCc1n[nH]c(C2CN(C(=O)c3cc(C(N)=O)cs3)CCO2)n1 (stereo not given),-17.5
21,CC(=O)NC1CCCN(C(=O)Nc2cccnc2-n2cccn2)C1 (stereo not given),-15.3
22,CCn1ccnc1CN1CCCN(C(=O)COC2CCCCC2)CC1,-11.7

row,Structure (SMILES),cytotoxicity at 10 µM [%]
1,CC(=O)Nc1nc(C(=O)NCc2ccc(OC(C)C)nc2)cs1,-2.45
2,COc1ccc(C)cc1C(=O)N1CCCC(n2cncn2)C1 (stereo not given),-13.3
3,Cc1cnn(CC2CCCN2C(=O)c2cn(C)c3ccccc23)c1 (stereo not given),-2.12
4,CCc1ccsc1C(=O)N1CCCN(Cc2cscn2)CC1,-4.77
5,CS(=O)(=O)NC1CCCN(C(=O)c2cccnc2)C1 (stereo not given),-3.75
6,Cc1nc(C2CCCN2Cc2nnc(Cc3ccccc3)o2)no1 (stereo not given),-5
7,Cc1noc(CCCC(=O)NC(C)c2cccnc2)n1 (stereo not given),-12.5
8,O=C(c1ccc(-n2cccn2)nc1)N1CCC(Nc2cccnn2)CC1,-1.08
9,O=C1N(Cc2cccc(Cl)c2)CCC12CCCNC2 (stereo not given),-16.5
10,Cc1ccc(O[C@@H]2C[C@H]3CN(Cc4nccn4C)CCN3C2)cc1,3.39
11,c1cncc(COCc2nnc3n2CCN(CC2CC2)C3)c1,-3.03
12,O=C([C@H]1C[C@@H]2CCN(C3CCOCC3)C[C@@H]2O1)N1CCOCC1,-2.56
13,Cc1oncc1C(=O)N1CCC2(CC1)CC(N1CCOCC1)C2,-2.69
14,Fc1cnc(N2CCCC3(CN(Cc4ccccc4)CCO3)C2)nc1 (stereo not given),12.4
15,O=C(NCc1ccco1)[C@H]1C[C@H]2OCC[C@H]2N(C(=O)c2ccncc2)C1,-5.34
16,O=C(c1cnccn1)N1CCCC2(CCN(c3ccccn3)C2)C1 (stereo not given),5.77
17,CN1CCN(Cc2cccnc2)C2(CCN(Cc3ccccn3)C2)C1=O (stereo not given),-3.66
18,O=C(c1ncccn1)N1C[C@H]2CCC[C@@]2(COCc2ccncc2)C1,-3.08
19,Cc1csc(NC(=O)[C@@H]2C[C@H]3[C@H](CCN3c3ncccn3)O2)n1,-13.8
20,COc1cccc(C=CCCN2CCC(C(=O)N3CCCC3)CC2)c1,7.09
21,CC(C)=CCN1C(=O)[C@@H]2CC[C@H]1CN(C(=O)CCc1nnc(Cl)[nH]1)C2,2.96
22,O=C(NCC1(COc2cnccn2)C[C@@H](O)[C@@H](O)C1)C1CCCC1 (stereo not given in full),-1.81
